These results are taken from ChEMBL document CHEMBL5653631, “A Potent and Selective ULK1 Inhibitor Suppresses Autophagy and Sensitizes Cancer Cells to Nutrient Stress” (iScience, 2018).

Assay [1] has as its target T1, Serine/threonine-protein kinase haspin (Homo sapiens) (UniProt Q8TF76).
T1 sequence (whole entry): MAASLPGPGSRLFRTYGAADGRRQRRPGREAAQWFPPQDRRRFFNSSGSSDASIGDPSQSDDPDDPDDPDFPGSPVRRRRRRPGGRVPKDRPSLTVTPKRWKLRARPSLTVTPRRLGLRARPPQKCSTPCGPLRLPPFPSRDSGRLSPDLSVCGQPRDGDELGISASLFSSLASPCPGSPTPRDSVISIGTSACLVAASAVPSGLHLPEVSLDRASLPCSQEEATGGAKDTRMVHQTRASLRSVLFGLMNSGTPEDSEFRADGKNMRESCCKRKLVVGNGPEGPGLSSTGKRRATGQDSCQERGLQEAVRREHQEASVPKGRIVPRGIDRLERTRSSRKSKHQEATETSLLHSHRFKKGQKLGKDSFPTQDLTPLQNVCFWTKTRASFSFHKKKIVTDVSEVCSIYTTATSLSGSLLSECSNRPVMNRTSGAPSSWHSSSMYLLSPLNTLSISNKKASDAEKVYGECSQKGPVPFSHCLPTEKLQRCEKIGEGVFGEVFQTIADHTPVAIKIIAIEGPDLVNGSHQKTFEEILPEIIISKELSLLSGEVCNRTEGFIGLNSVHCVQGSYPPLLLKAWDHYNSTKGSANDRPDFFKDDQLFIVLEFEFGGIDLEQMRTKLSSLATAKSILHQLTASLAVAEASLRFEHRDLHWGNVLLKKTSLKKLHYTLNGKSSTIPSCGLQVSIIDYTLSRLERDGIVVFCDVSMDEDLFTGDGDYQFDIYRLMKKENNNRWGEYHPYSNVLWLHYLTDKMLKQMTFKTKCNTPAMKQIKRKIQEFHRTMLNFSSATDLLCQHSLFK
The assay can be described thus: Inhibition of human recombinant Haspin at 500 nM in presence of ATP by radiometric assay relative to control.

The target in assay [2] is T2, Activin receptor type-1B (Homo sapiens) (UniProt P36896).
T2 sequence (whole entry): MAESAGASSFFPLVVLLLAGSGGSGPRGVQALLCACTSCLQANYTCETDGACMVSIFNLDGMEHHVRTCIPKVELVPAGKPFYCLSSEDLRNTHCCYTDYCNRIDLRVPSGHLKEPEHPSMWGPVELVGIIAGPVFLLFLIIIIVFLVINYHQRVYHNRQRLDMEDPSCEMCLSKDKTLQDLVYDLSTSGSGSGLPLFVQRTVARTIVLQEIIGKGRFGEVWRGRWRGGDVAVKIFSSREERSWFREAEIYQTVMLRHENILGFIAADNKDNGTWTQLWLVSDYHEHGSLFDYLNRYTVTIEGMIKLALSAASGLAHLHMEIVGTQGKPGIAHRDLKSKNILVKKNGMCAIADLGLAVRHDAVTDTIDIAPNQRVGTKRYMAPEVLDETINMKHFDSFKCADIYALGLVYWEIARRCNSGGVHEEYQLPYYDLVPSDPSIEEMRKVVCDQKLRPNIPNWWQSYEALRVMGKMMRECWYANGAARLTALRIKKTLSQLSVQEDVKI
Kind of assay: Inhibition of human recombinant ALK4 at 500 nM related to control ULK1. An outline of the steps: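 Panel of 327 recombinant human kinases, each assayed in vitro by radiometric activity assay in duplicate at a single inhibitor concentration per compound, chosen with reference to its ULK1 inhibition. Activity remaining was expressed as percent of vehicle control, and percent inhibition was calculated as 100 minus percent activity remaining.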

For assay [3], the target named is Protein-tyrosine kinase 6 (Homo sapiens) (UniProt Q13882). The assay can be described thus: Inhibition of human recombinant BRK at 15 nM related to control ULK1.
Assay [4] addresses T3, MAPK/MAK/MRK overlapping kinase (Homo sapiens) (UniProt Q9UQ07).
T3 sequence (whole entry): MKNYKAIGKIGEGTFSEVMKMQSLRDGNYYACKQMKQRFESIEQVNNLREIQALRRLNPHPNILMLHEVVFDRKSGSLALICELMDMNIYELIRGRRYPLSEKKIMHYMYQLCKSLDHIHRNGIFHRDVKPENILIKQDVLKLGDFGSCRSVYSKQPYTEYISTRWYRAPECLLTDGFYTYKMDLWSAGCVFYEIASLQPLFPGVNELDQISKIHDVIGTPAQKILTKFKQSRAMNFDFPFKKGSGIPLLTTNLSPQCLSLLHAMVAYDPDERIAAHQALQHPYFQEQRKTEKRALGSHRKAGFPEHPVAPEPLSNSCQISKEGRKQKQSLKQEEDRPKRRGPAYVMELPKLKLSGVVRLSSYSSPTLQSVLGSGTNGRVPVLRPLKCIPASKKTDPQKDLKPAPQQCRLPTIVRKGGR
The assay can be described thus: Inhibition of human recombinant MOK at 15 nM related to control ULK1.

Sequence of Protein-tyrosine kinase 6 (Homo sapiens) (Q13882 whole entry, looked up): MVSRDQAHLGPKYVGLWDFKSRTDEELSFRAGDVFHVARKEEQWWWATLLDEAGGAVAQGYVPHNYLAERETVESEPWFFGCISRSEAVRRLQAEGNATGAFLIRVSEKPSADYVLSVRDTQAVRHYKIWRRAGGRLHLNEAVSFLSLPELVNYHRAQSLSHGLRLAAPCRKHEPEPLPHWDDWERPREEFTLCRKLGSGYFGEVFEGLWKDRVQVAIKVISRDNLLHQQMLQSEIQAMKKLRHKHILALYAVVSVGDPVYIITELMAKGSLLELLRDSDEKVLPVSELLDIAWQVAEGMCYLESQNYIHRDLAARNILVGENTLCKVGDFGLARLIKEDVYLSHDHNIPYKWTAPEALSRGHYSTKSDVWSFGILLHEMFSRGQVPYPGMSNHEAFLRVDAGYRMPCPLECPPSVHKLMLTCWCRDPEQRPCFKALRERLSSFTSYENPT

Regarding `CNC(=O)c1ccccc1Oc1nc(Nc2cc(OC)c(OC)c(OC)c2)ncc1Br`, in assay [1], the inhibition worked out at 0%. In assay [2], the fold change (FC) came to 0.2.
As for `CC(C)[C@H](NC(=O)c1cc(-c2cnn3cc(-c4ccc(OCCN5CCCCC5)cc4)cnc23)cs1)C(F)(F)F`, the fold change (FC) was determined as 0.09 in assay [3] and 0.06 in assay [4].

In general, inhibition refers to the share of the control response that was lost under treatment.
